Results: ChEMBL document CHEMBL4118021, “Studies of TAK1-centered polypharmacology with novel covalent TAK1 inhibitors” (Bioorg Med Chem, 2017)
Each block holds one molecule with its values, some of them ahead of it. Activity calls are given as the source filed them. No cut-off for these calls is given here.

Assays:
[1] = target: Heterogeneous nuclear ribonucleoproteins A2/B1 (Homo sapiens) (UniProt P22626); assay: Binding affinity to HNRNPA2B1 in human NCI-H23 cells at 1 uM by mass spectrometry based pull down assay; type: cell-based
Chain of Heterogeneous nuclear ribonucleoproteins A2/B1 (Homo sapiens) (P22626 whole entry): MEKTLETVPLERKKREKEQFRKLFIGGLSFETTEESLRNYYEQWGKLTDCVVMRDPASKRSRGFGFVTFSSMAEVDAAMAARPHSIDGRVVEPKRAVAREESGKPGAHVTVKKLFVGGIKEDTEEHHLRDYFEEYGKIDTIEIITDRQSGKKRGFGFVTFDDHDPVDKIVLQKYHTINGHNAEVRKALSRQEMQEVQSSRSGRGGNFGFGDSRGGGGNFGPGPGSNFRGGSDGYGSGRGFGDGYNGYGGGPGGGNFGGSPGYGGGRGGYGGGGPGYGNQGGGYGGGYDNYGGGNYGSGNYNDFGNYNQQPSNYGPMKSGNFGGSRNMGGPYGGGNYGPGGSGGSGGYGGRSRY

[2] = target: THO complex subunit 4 (Homo sapiens) (UniProt Q86V81); assay: Binding affinity to ALYREF in human NCI-H23 cells at 1 uM by mass spectrometry based pull down assay; type: cell-based
[3] = target: 80S Ribosome (Homo sapiens) (UniProt P08865+P42677+P62753+P15880+P23396+P61247+P62701+P22090+P46782+P62081+P62241+P46781+P46783+P62280+P25398+P62277+P62263+P62841+P62244+P62249+P08708+P62269+P39019+P60866+P63220+P62266+P62847+P62851+P62854+P62979+P62857+P62273+P62861+P39023+P36578+P46777+Q02878+P18124+P62424+P62917+P32969+P27635+P62906+P62913+P30050+P26373+P40429+P50914+P61313+P18621+Q07020+Q02543+P84098+P46778+P35268+P62829+P62750+P83731+P61254+P61353+P46776+P46779+P47914+P62888+P62899+P62910+P49207+P42766+P18077+Q9Y3U8+P83881+P61927+P61513+P63173+P62891+P62945+P05388+P05386); assay: Binding affinity to RPLP1 in human NCI-H23 cells at 1 uM by mass spectrometry based pull down assay; type: cell-based
[4] = target: E3 ubiquitin-protein ligase UBR4 (Homo sapiens) (UniProt Q5T4S7); assay: Binding affinity to UBR4 in human NCI-H23 cells at 1 uM by mass spectrometry based pull down assay; type: cell-based
[5] = target: Myeloid leukemia factor 2 (Homo sapiens) (UniProt Q15773); assay: Binding affinity to MLF2 in human NCI-H23 cells at 1 uM by mass spectrometry based pull down assay; type: cell-based
Chain of Myeloid leukemia factor 2 (Homo sapiens) (Q15773 whole entry): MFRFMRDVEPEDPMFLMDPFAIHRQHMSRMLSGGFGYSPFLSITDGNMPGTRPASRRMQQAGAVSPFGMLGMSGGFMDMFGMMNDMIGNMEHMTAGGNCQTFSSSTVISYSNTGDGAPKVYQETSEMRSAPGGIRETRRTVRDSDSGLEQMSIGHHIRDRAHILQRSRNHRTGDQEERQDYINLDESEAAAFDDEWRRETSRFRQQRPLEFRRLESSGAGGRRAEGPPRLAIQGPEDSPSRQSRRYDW

NCI-H23 = assay: Binding affinity to PSMA1 in human NCI-H23 cells at 1 uM by mass spectrometry based pull down assay; type: cell-based
[6] = target: RuvB-like 2 (Homo sapiens) (UniProt Q9Y230); assay: Binding affinity to RUVBL2 in human NCI-H23 cells at 1 uM by mass spectrometry based pull down assay; type: cell-based
Chain of RuvB-like 2 (Homo sapiens) (Q9Y230 whole entry): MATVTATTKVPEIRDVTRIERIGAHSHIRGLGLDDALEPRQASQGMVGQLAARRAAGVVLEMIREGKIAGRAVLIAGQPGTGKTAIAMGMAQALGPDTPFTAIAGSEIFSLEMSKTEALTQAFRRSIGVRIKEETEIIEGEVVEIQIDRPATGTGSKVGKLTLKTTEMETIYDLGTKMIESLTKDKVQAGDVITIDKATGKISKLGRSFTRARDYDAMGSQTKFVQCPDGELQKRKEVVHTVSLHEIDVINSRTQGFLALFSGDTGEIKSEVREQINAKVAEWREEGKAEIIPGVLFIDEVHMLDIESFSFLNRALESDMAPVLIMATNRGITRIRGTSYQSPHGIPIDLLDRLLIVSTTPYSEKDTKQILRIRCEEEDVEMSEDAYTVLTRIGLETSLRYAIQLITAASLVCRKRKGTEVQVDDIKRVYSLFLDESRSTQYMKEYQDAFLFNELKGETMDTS

[7] = target: StAR-related lipid transfer protein 7, mitochondrial (Homo sapiens) (UniProt Q9NQZ5); assay: Binding affinity to STARD7 in human NCI-H23 cells at 1 uM by mass spectrometry based pull down assay; type: cell-based
Chain of StAR-related lipid transfer protein 7, mitochondrial (Homo sapiens) (Q9NQZ5 whole entry): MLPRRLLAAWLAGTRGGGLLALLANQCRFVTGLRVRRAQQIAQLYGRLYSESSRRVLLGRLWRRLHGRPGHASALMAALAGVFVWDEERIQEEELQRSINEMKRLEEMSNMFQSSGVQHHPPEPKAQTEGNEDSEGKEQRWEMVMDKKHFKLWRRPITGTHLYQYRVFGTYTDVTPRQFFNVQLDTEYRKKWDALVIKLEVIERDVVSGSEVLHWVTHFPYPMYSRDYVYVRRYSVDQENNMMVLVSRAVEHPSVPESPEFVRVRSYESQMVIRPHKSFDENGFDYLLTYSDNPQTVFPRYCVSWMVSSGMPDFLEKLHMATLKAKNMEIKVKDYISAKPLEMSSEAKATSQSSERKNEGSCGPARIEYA

[8] = target: RuvB-like 1 (Homo sapiens) (UniProt Q9Y265); assay: Binding affinity to RUVBL1 in human NCI-H23 cells at 1 uM by mass spectrometry based pull down assay; type: cell-based
Chain of RuvB-like 1 (Homo sapiens) (Q9Y265 whole entry): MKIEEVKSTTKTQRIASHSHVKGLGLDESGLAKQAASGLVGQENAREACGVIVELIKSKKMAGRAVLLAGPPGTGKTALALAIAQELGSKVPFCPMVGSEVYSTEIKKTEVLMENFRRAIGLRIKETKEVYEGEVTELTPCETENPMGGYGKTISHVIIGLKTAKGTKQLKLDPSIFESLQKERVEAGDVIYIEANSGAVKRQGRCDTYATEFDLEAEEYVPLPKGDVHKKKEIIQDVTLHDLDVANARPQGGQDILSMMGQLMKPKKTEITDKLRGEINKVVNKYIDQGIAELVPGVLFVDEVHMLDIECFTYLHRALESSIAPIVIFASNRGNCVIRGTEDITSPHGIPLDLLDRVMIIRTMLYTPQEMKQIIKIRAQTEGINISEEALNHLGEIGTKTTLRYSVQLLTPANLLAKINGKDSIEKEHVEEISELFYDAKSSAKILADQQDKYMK

[9] = target: Monofunctional C1-tetrahydrofolate synthase, mitochondrial (Homo sapiens) (UniProt Q6UB35); assay: Binding affinity to MTHFD1L in human NCI-H23 cells at 1 uM by mass spectrometry based pull down assay; type: cell-based
[10] = target: Heterogeneous nuclear ribonucleoprotein U (Homo sapiens) (UniProt Q00839); assay: Binding affinity to HNRNPU in human NCI-H358 cells at 1 uM by mass spectrometry based pull down assay; type: cell-based
Chain of Heterogeneous nuclear ribonucleoprotein U (Homo sapiens) (Q00839 whole entry): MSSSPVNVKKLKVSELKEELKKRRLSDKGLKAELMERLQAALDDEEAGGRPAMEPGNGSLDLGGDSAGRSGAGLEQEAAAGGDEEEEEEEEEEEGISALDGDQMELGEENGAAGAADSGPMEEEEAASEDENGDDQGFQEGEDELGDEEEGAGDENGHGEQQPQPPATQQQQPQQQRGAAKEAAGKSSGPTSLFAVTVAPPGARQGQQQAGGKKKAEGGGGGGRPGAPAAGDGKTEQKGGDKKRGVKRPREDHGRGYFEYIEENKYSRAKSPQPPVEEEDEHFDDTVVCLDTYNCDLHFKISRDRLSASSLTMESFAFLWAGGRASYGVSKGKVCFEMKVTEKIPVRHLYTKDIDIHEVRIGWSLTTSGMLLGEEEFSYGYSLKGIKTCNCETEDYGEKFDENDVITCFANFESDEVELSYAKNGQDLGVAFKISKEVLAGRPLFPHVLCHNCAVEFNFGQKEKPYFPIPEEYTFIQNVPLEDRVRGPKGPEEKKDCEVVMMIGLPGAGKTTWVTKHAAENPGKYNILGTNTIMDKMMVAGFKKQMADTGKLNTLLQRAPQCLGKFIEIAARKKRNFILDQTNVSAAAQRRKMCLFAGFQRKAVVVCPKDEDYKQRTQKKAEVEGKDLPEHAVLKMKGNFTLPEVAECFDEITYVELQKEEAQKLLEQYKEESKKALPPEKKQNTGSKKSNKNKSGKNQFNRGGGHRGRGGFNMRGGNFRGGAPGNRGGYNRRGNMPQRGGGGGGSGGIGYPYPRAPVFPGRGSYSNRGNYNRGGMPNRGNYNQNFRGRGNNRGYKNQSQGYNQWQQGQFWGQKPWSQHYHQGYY

[11] = target: DnaJ homolog subfamily B member 6 (Homo sapiens) (UniProt O75190); assay: Binding affinity to DNAJB6 in human NCI-H358 cells at 1 uM by mass spectrometry based pull down assay; type: cell-based
Chain of DnaJ homolog subfamily B member 6 (Homo sapiens) (O75190 whole entry): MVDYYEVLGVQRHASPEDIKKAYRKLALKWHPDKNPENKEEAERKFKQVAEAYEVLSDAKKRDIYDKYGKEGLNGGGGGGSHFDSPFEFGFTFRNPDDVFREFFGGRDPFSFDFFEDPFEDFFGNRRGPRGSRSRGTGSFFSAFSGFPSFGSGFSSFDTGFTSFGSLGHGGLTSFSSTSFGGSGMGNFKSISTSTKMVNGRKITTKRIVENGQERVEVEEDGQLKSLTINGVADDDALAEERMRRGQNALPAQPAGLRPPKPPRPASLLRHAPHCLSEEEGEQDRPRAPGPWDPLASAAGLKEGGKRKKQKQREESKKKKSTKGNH

[12] = target: Proteasome subunit beta type-6 (Homo sapiens) (UniProt P28072); assay: Binding affinity to PSMB6 in human NCI-H358 cells at 1 uM by mass spectrometry based pull down assay; type: cell-based
Chain of Proteasome subunit beta type-6 (Homo sapiens) (P28072 whole entry): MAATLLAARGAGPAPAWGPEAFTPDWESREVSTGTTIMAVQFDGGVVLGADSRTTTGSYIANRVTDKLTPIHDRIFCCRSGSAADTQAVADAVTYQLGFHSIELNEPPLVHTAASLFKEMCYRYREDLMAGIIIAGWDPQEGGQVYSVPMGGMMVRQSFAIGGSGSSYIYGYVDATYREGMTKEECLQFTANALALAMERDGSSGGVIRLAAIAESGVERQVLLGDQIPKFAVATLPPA

[13] = target: Interleukin-1 receptor-associated kinase 1 (Homo sapiens) (UniProt P51617); assay: Binding affinity to IRAK1 in human NCI-H358 cells at 1 uM by mass spectrometry based pull down assay; type: cell-based
Chain of Interleukin-1 receptor-associated kinase 1 (Homo sapiens) (P51617 whole entry, looked up): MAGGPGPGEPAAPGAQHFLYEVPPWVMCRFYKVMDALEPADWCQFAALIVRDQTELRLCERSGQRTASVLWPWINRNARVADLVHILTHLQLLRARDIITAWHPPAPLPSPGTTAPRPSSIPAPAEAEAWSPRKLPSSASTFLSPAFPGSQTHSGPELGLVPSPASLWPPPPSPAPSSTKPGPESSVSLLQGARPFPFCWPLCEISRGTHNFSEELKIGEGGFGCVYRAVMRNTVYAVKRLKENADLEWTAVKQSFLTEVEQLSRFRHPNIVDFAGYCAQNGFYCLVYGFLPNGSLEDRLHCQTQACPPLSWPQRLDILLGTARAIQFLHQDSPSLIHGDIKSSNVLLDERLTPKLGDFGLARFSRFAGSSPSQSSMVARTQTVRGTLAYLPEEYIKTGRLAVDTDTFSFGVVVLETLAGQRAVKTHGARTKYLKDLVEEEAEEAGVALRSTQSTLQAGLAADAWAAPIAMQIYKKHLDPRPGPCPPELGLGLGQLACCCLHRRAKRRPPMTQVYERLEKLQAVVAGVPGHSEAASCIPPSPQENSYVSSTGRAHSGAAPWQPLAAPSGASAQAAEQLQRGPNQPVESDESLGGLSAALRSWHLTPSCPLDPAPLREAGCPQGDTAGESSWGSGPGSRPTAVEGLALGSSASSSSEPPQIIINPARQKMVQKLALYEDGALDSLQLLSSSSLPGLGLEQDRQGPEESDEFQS

[14] = target: Carbonyl reductase [NADPH] 1 (Homo sapiens) (UniProt P16152); assay: Binding affinity to CBR1 in human NCI-H358 cells at 1 uM by mass spectrometry based pull down assay; type: cell-based
Chain of Carbonyl reductase [NADPH] 1 (Homo sapiens) (P16152 whole entry): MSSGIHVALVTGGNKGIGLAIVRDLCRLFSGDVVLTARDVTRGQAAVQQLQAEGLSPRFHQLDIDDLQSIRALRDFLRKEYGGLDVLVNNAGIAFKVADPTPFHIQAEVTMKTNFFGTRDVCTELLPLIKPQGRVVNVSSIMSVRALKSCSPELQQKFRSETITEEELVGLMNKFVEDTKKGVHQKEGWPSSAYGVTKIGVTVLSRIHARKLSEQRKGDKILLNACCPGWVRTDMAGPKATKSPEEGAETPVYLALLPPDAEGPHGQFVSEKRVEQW

[15] = target: Poly(rC)-binding protein 1 (Homo sapiens) (UniProt Q15365); assay: Binding affinity to PCBP1 in human NCI-H358 cells at 1 uM by mass spectrometry based pull down assay; type: cell-based
[16] = target: T1, Dual specificity mitogen-activated protein kinase kinase 6 (Homo sapiens) (UniProt P52564); assay: Binding affinity to MAP2K6 in human NCI-H358 cells at 1 uM by mass spectrometry based pull down assay; type: cell-based
T1 sequence (whole entry): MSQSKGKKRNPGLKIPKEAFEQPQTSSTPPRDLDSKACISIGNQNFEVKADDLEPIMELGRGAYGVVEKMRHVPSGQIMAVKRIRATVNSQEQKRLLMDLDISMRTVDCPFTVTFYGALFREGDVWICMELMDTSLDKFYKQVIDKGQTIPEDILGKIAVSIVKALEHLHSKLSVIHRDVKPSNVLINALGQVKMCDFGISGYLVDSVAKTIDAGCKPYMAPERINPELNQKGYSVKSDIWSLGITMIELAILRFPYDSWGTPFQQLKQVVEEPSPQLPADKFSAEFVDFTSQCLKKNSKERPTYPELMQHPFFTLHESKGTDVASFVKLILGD

[17] = target: Inosine-5'-monophosphate dehydrogenase 2 (Homo sapiens) (UniProt P12268); assay: Binding affinity to IMPDH2 in human NCI-H358 cells at 1 uM by mass spectrometry based pull down assay; type: cell-based
Chain of Inosine-5'-monophosphate dehydrogenase 2 (Homo sapiens) (P12268 2-514 limits assumed): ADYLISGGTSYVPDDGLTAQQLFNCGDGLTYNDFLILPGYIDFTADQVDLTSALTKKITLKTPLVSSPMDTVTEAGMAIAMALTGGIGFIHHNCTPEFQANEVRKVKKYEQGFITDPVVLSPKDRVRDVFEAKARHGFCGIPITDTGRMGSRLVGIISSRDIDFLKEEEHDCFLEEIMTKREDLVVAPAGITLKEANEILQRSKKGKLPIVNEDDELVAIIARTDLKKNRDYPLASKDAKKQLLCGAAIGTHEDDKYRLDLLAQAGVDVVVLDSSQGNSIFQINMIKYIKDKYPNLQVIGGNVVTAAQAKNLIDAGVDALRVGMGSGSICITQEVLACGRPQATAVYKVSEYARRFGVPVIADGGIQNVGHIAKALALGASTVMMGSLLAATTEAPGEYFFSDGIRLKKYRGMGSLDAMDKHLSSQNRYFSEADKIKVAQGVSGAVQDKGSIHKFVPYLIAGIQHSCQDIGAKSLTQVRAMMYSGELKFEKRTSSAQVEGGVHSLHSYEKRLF

[18] = target: High mobility group protein B2 (Homo sapiens) (UniProt P26583); assay: Binding affinity to HMGB2 in human NCI-H358 cells at 1 uM by mass spectrometry based pull down assay; type: cell-based
[19] = target: Heterogeneous nuclear ribonucleoprotein Q (Homo sapiens) (UniProt O60506); assay: Binding affinity to SYNCRIP in human NCI-H358 cells at 1 uM by mass spectrometry based pull down assay; type: cell-based
[20] = Increase in secretion of basic-FGF in IL-1alpha activated RA patient-derived synovial fibroblasts at 0.6 to 3 uM preincubated for 3 hrs followed by IL-1alpha stimulation measured after 18 hrs by sandwich immunoassay; conditions: human
Method in brief: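 Primary human RA synovial fibroblasts (donor RA2159) seeded at 1000 viable cells/well, grown ~24 h at 37 °C/5% CO2, then starved overnight in basal medium and for a further ~4 h in basal medium with 0.1% BSA. Inhibitor or DMSO given 3 h before stimulation. Supernatants from two adjacent wells pooled as one replicate, biological duplicate. Luminex multiplex panels (48 analytes), diluted 1:3. Mock-supernatant background and spiked-ligand cross-reactivity controls included.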

[21] = target: Mitogen-activated protein kinase kinase kinase 20 (Homo sapiens) (UniProt Q9NYL2); assay: Inhibition of human ZAK (1 to 331 residues) expressed in bacterial expression system assessed as enzyme activity at 10 uM by KINOMEScan assay relative to control; design: scale not given: the % may be the effect or the level left
Method in brief: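 In vitro ATP-site competition binding assay across a panel of 456 kinases, with compound tested at 1 and 10 μM.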

Activity [1]: Active | Activity [2]: Active | Activity [3]: Active | Activity [4]: Active | Activity [5]: Active | Activity [6]: Active | Activity [7]: Active | Activity [8]: Active | Activity [9]: Active | Activity [10]: Active | Activity [11]: Active | Activity [12]: Active | Activity [13]: Active | Activity [14]: Active | Activity [15]: Active | Activity [16]: Active | Activity [17]: Active | Activity [18]: Active | Activity [19]: Active
Structure (SMILES): C=CC(=O)Nc1ccccc1Nc1nc(Nc2ccc(N3CCN(CCOCCOCCOCCNC(=O)CCCC[C@@H]4SC[C@@H]5NC(=O)N[C@@H]54)CC3)cc2)ncc1Cl
Activity (NCI-H23): Active

Structure (SMILES): COc1cc(O)c2c(c1)/C=C/C[C@H](O)[C@H](O)C(=O)/C=C\C[C@H](C)OC2=O
Activity [20]: Non-Toxic | Activity [21]: 2.2%
